TDP2 absorb: human TDP2 enzyme inhibitors, primary screen, biochemical, epi absorbance, recombinant enzyme; T5PNP hydrolysis, p-nitrophenol absorbance 415 nm; inhibition, % at 12.8 µM; hit rate 0.34% among 370,000; AID 720702, 2013;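 active = inhibition above the mean of all tested compounds plus 3 SD, set per campaign, cut at about 25% in these data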;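 also: 0% = DMSO with enzyme and 100% = buffer with substrate but no TDP2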
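test system = human TDP2 enzyme | input = TDP2 enzyme at 120 nM final | medium = 50 mM Tris-HCl pH 7.5 with Mg2+, KCl, DTT, BSA | also added = T5PNP substrate, 5 mM | times = 2 h at 37 °C | technique = epi absorbance | benchmarks = high control without enzyme, low control DMSO plus TDP2 | replication = each compound tested once, singlicate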
HCV core dimer: inhibitors of HCV core protein dimerization, primary screen, biochemical, TR-FRET, high-throughput; hit rate 0.33% among 300,000; AID 1899, 2009; inhibition, % at 5 µM; TR-FRET GST/Flag-core106 dimerization, 1536-well;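 active = inhibition above the mean of all tested compounds plus 3 SD, set per screening campaign, cut at about 45% in these data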
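System: GST/Flag-tagged HCV core106 proteins. Incubation: compound-protein-antibody incubation 4 h at 22.5 °C. Technique: HTRF with 340 nm excitation, 617/671 nm emission. Medium: KF-containing HEPES buffer, pH 7.45, DTT, CHAPS, BSA. Read-out: inhibition (%) from 671 over 617 nm ratio. Also added: Eu(K)-anti-GST 90 ng/mL plus XL665-anti-Flag 1 µg/mL.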
UHRF1 binding: UHRF1 methylated DNA binding inhibitors, primary screen, counter-screen for MBD2 inhibitor project, biochemical, TR-FRET, human UHRF1, single concentration | E3 ubiquitin-protein ligase UHRF1 (Homo sapiens), Q96T88 | UHRF1 binding to methylated oligo | inhibition, % at 4.4 µM | hit rate 0.75% among 370,000; in the data active = inhibition above about 21%;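 also: UHRF1 SRA domain binding a hemimethylated CpG hairpin DNA probe; 0% = median of test compound wells and 100% = reference inhibitor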
Target sequence (Q96T88 whole entry, looked up, the tested form may be a part): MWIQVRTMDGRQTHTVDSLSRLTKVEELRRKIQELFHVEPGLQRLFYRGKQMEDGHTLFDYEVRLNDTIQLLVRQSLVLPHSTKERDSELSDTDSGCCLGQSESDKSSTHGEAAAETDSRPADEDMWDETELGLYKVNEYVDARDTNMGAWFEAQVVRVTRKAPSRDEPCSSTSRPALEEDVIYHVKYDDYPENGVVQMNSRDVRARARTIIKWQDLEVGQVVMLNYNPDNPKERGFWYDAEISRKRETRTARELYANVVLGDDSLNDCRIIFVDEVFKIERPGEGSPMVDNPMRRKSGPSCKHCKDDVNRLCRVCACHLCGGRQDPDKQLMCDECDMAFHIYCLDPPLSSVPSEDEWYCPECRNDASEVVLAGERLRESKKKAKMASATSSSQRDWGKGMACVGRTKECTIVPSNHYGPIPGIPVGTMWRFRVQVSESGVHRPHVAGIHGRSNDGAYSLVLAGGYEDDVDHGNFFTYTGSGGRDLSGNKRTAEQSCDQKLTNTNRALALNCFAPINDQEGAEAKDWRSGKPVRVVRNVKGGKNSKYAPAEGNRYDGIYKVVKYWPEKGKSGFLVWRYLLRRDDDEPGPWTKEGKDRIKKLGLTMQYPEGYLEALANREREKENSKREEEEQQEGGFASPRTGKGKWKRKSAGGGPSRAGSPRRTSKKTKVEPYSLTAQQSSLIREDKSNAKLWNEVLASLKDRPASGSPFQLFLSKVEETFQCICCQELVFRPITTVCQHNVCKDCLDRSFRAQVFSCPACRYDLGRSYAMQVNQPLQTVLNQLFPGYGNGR
MBD2 inh: inhibitors of MBD2 binding to methylated DNA, primary screen, biochemical, TR-FRET, DNA-binding domain, human. hit rate 0.31% among 370,000. inhibition, % at 4.4 µM. MBD2 binding to methylated oligonucleotide. AID 686964, 2013. Methyl-CpG-binding domain protein 2 (Homo sapiens), Q9UBB5; in the data active = inhibition above about 13%
LEDGF integ inh: blockers of LEDGF/p75-dependent integrase strand transfer – biochemical, TR-FRET, high throughput, primary screen. HIV-1 integrase (with human LEDGF/p75). TR-FRET IN-LEDGF/p75 DNA integration, Eu/Cy5. inhibition, % at 3.7 µM. hit rate 0.64% among 370,000. AID 743269, 2014;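 active = inhibition above the screen-wide mean plus 3 SD, cut at about 13% in these data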;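 also: signal is the Cy5 over europium emission ratio at 671 and 618 nm; 0% = plate median of compound wells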
TDP2 confirm: human TDP2 enzyme inhibitors, retest, confirmation, biochemical, epi absorbance, recombinant enzyme | shares compounds with TDP2 absorb | absorbance read-out | inhibition, % at 12.8 µM | hit rate 22% among 1,100 | AID 743263, 2014; in the data active = inhibition above about 25%;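 also: 0% = vehicle with enzyme and 100% = no enzyme buffer only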
IN multimer act: HIV-1 IN multimer formation enhancers, counter-screen for LEDGF/p75 integration inhibitor project, biochemical, TR-FRET; shares compounds with LEDGF integ inh; TR-FRET HIV-1 integrase multimerization; activation, % at 7.7 µM; hit rate 17% among 2,000; AID 1053131, 2014; in the data active = activation above about 8.9%
TRFRET interf: TR-FRET optical interference artefacts, confirmation, artefact control for LEDGF/p75-dependent integration inhibitor project, biochemical, HIV-1 IN multimerization. shares compounds with LEDGF integ inh. 2,000 tested, under 10 active. TR-FRET optical interference counterscreen. inhibition, % at 7.7 µM;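 active = inhibition above the mean over all tested compounds plus 3 SD, which no compound reached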;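 also: 0% = integrase with antibodies and DMSO and 100% = antibodies without integrase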
LEDGF integ conf: inhibitors of HIV-1 IN-LEDGF/p75 DNA integration, confirmation, biochemical, TR-FRET | shares compounds with LEDGF integ inh | TR-FRET LEDGF/p75-dependent HIV-1 integration | inhibition, % at 3.7 µM | hit rate 36% among 2,000; in the data active = inhibition above about 14%
Starred values were filed as active, the others as inactive. Shown are actives, neighbours in structure and some others; about 1.8% of the full set was active somewhere.

Results for COc1ccc(CC(NC(C)=O)C(=O)NC2CCN(c3c4c(nc5ncnn35)CCC4)CC2)cc1OC (configuration not stated) ?
HCV core dimer: 1.9

Results for CCOC(=O)/C(C#N)=C/c1ccc(OC(=O)c2ccccn2)cc1 ?
TDP2 absorb: 2.5; HCV core dimer: -3.2; UHRF1 binding: -6.3; MBD2 inh: -5.2; LEDGF integ inh: -1.1

What do the screens show for `Cc1nnc(N/N=C/c2ccc(Br)cc2)n1N`?
TDP2 absorb: 73.6*; HCV core dimer: -3.1; UHRF1 binding: 7.7; MBD2 inh: 1.5; LEDGF integ inh: 46.6*; TDP2 confirm: 6.0; IN multimer act: 0.1; TRFRET interf: -0.7; LEDGF integ conf: -3.2

What do the screens show for `COc1cc(/C=C2/C(=O)N(c3ccc([N+](=O)[O-])cc3)N=C2N2CCOCC2)ccc1O`?
TDP2 absorb: 66.7*; HCV core dimer: -7.9; UHRF1 binding: 11.0; MBD2 inh: -1.4; LEDGF integ inh: 3.0; TDP2 confirm: 31.5*

Results for CCN(c1ccccc1)c1cc2ccccc2c(=O)[nH]1 ?
TDP2 absorb: 27.6*; HCV core dimer: 16.3; UHRF1 binding: -5.1; MBD2 inh: -1.8; LEDGF integ inh: 12.2; TDP2 confirm: 76.3*

How did C=CCn1c(COc2ccc(C)cc2)nnc1SCc1ccc([N+](=O)[O-])cc1 do in these assays?
TDP2 absorb: -5.5; UHRF1 binding: -0.9; MBD2 inh: -1.8; LEDGF integ inh: -1.4

Results for CC[C@@]1(C(=O)OC)N[C@H](CN(C)C(=O)Nc2ccccc2)[C@@H]2C(=O)N(C)C(=O)[C@@H]21 ?
TDP2 absorb: 4.3; UHRF1 binding: -0.1; MBD2 inh: -4.0; LEDGF integ inh: -4.2

Results for Cc1cc(Br)cc(C=Nc2ccc(N3CCOCC3)cc2)c1O ?
TDP2 absorb: 34.1*; HCV core dimer: -1.5; UHRF1 binding: -0.3; MBD2 inh: -3.8; LEDGF integ inh: 25.7*; TDP2 confirm: -8.0; IN multimer act: 2.5; TRFRET interf: -12.7; LEDGF integ conf: 16.9*

What do the screens show for `O=C(c1ccccc1)N1CCC(Oc2cccnc2)CC1`?
TDP2 absorb: 4.7; UHRF1 binding: -0.5; MBD2 inh: 1.4; LEDGF integ inh: -2.0

What do the screens show for `Cc1nnc(N/N=C/c2ccc(-c3ccc(Br)cc3)o2)n1N`?
TDP2 absorb: 56.5*; HCV core dimer: -9.2; UHRF1 binding: 1.8; MBD2 inh: -6.3; LEDGF integ inh: 49.3*; TDP2 confirm: 1.3; IN multimer act: -0.2; TRFRET interf: 0.9; LEDGF integ conf: -5.0

Results for CN1CCc2c(sc3c2c(=O)n(-c2ccc(Cl)cc2)c2nncn32)C1 ?
TDP2 absorb: 6.4; HCV core dimer: -0.6; UHRF1 binding: -1.2; MBD2 inh: -0.9; LEDGF integ inh: 0.5

How did COC(=O)[C@H](CC(C)C)N(CCCc1cn(Cc2ccccc2)nn1)S(=O)(=O)c1ccccc1Br do in these assays?
TDP2 absorb: -18.7; UHRF1 binding: 2.2; MBD2 inh: -7.7; LEDGF integ inh: 4.6

What do the screens show for `Cc1ccc2nc(-c3cccc(Br)c3)c(Cc3ccccc3C(F)(F)F)n2c1`?
TDP2 absorb: -0.1; UHRF1 binding: 1.1; MBD2 inh: -4.5; LEDGF integ inh: 5.2

Results for Cc1cccc2cc(C#N)c(NCc3ccccc3)nc12 ?
TDP2 absorb: -17.2; HCV core dimer: 7.0; UHRF1 binding: 3.0; MBD2 inh: 3.5; LEDGF integ inh: -3.4

Results for O=C(CNCCN1CCOCC1)Nc1ccccc1Sc1ccccc1 ?
TDP2 absorb: 27.8*; HCV core dimer: -12.5; UHRF1 binding: 2.0; MBD2 inh: -4.2; LEDGF integ inh: 5.2; TDP2 confirm: 13.8

Results for C=C1CCC[C@]2(C)C[C@H]3OC(=O)C(CNCCN(CC)CC)[C@H]3CC12 (some centres not stated) ?
TDP2 absorb: 33.9*; HCV core dimer: -11.1; UHRF1 binding: -1.2; MBD2 inh: -2.7; LEDGF integ inh: 0.7; TDP2 confirm: -4.1

How did COC(=O)Cc1ccc(NC(=O)c2ccc3c(c2)C(=O)N(Cc2ccco2)C3=O)cc1 do in these assays?
TDP2 absorb: 8.2; HCV core dimer: 12.2; UHRF1 binding: 1.3; MBD2 inh: -6.4; LEDGF integ inh: -1.4

Results for CCOC(=O)CSC1=NC(=O)/C(=C/c2ccc(Br)cc2)S1 ?
TDP2 absorb: 24.8*; HCV core dimer: 6.8; UHRF1 binding: -0.3; MBD2 inh: 0.2; LEDGF integ inh: 4.2; TDP2 confirm: 4.4

How did Cc1[nH]c2ccccc2c1CCN(Cc1cccs1)C(=O)Nc1cccc2c1OCO2 do in these assays?
TDP2 absorb: 2.4; UHRF1 binding: 0.2; MBD2 inh: 1.0; LEDGF integ inh: -1.2

Results for CCCCc1c(-c2ccc(F)cc2F)ncn1CCc1ccccc1OC ?
TDP2 absorb: -2.6; UHRF1 binding: 11.1; MBD2 inh: 6.8; LEDGF integ inh: 5.3

Results for CCCCCOc1ccc(/C=N/NC(=O)CSc2nnc(-c3ccc(OC)cc3)n2-c2ccc(C)cc2)cc1 ?
TDP2 absorb: -8.4; UHRF1 binding: -2.0; MBD2 inh: -2.1; LEDGF integ inh: -1.3

What do the screens show for `Cc1nnc(N/N=C\c2ccc(-c3cccc(C(=O)O)c3)o2)n1N`?
TDP2 absorb: 59.1*; HCV core dimer: -17.0; UHRF1 binding: 5.5; MBD2 inh: -4.8; LEDGF integ inh: 52.7*; TDP2 confirm: 7.6; IN multimer act: 5.4; TRFRET interf: -19.3; LEDGF integ conf: 0.2
